Data on 4 molecules can be found in ChEMBL document CHEMBL1811862, “Ieodomycins A-D, antimicrobial fatty acids from a marine Bacillus sp” (2011).

In brackets after ≈: the same amount, converted by molar mass.

The first assay has as its system Saccharomyces cerevisiae. In words: Antimicrobial activity against Saccharomyces cerevisiae KCTC 7913 after 48 hrs by broth dilution method. The conditions noted are these: KCTC 7913, 48 h. It counts as functional. In a few lines: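 Yeast maltose broth, with twofold serial dilutions spanning 0.5–512.0 μg/mL in microtiter plates. An overnight yeast culture was adjusted to 1.5 × 10⁸ cfu/mL by the 0.5 McFarland standard and added to each well. Plates were held 48 h at 30 °C. MIC was the lowest concentration without visible turbidity.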
As to `C=C/C=C(\C)CC[C@@H](O)C[C@H](O)CC(=O)OC` [IEODOMYCIN A], the MIC (commonly the lowest concentration found to suppress growth) is 256 µg/mL (≈ 1060 µM).
Still for that read-out and setting: for `C=C/C=C(\C)CC[C@@H]1C[C@H](O)CC(=O)O1` [IEODOMYCIN B] the value was 256 µg/mL (≈ 1220 µM).
With `C[C@@H](O)CCC/C=C/C=C/[C@@H](O)CC(=O)O` [IEODOMYCIN C], the MIC amounted to 256 µg/mL (≈ 1120 µM).
The same measure, in the same setting: for `C[C@@H](O)CCC/C=C/C=C/C(=O)O` [IEODOMYCIN D] the value was 256 µg/mL (≈ 1390 µM).

The next assay relates to Bacillus subtilis. In words: Antimicrobial activity against Bacillus subtilis KCTC 1021 after 24 hrs by broth dilution method. It counts as functional. The conditions noted are these: KCTC 1021, 24 h. In a few lines:
(§1)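 Twofold serial dilutions in nutrient broth (0.5–512.0 μg/mL) in microtiter plates. An overnight culture was adjusted to 1.5 × 10⁸ cfu/mL against the 0.5 McFarland standard and added to each dilution. Plates were incubated 24 h at 37 °C. MIC was the lowest concentration giving no visible growth (turbidity).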
For the molecule `C=C/C=C(\C)CC[C@@H](O)C[C@H](O)CC(=O)OC` [IEODOMYCIN A], it took 32 µg/mL (≈ 132 µM) to inhibit growth (MIC).
Consider `C=C/C=C(\C)CC[C@@H]1C[C@H](O)CC(=O)O1` [IEODOMYCIN B], for which the MIC came to 32 µg/mL (≈ 152 µM).
On to `C[C@@H](O)CCC/C=C/C=C/[C@@H](O)CC(=O)O` [IEODOMYCIN C], for which the lowest concentration to inhibit growth (MIC) was 32 µg/mL (≈ 140 µM).
The same measure, in the same setting: for `C[C@@H](O)CCC/C=C/C=C/C(=O)O` [IEODOMYCIN D] the value was 32 µg/mL (≈ 174 µM).

A further assay concerns Escherichia coli. In words: Antimicrobial activity against Escherichia coli KCTC 1923 after 24 hrs by broth dilution method. As to conditions: KCTC 1923, 24 h. It counts as functional. In a few lines: as §1
For orientation: In broth dilution the organism is exposed to a series of concentrations in liquid medium.
The molecule `C=C/C=C(\C)CC[C@@H](O)C[C@H](O)CC(=O)OC` [IEODOMYCIN A] registered an MIC of 32 µg/mL (≈ 132 µM).
`C=C/C=C(\C)CC[C@@H]1C[C@H](O)CC(=O)O1` [IEODOMYCIN B]: it took 32 µg/mL (≈ 152 µM) to inhibit growth (MIC).
Same read-out and setting: for `C[C@@H](O)CCC/C=C/C=C/[C@@H](O)CC(=O)O` [IEODOMYCIN C] the value was 32 µg/mL (≈ 140 µM); for `C[C@@H](O)CCC/C=C/C=C/C(=O)O` [IEODOMYCIN D], 32 µg/mL (≈ 174 µM).
